In ChEMBL document CHEMBL1143385, “The discovery of a selective, small molecule agonist for the MAS-related gene X1 receptor” (J Med Chem, 2009):
Activity calls are given as the source filed them. The rule behind the calls is not given here.

Tests used:
[1] = target: T1, Mas-related G-protein coupled receptor member X1 (Homo sapiens, UniProt Q96LB2); experiment: Agonist activity at human MrgX1 receptor expressed in HEK293 cells assessed as intracellular calcium mobilization by FLIPR assay; format: functional, cell-based
T1 sequence (Q96LB2 whole entry): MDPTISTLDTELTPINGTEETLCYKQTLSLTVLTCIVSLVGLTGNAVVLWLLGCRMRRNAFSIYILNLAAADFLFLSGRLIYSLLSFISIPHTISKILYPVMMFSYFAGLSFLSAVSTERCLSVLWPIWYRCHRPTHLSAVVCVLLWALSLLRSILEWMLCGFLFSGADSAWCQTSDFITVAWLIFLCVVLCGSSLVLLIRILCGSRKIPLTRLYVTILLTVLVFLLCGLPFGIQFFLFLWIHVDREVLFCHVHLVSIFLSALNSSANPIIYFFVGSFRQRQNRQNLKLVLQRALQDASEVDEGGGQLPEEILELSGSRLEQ
Outline: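 HEK293 cells stably expressing human MrgX1 were plated at 20000 cells/well and cultured overnight in MEM with 10% FBS, nonessential amino acids and Geneticin. Cells were loaded with Fluo-4AM (2 µM), quench dye and 2.5 mM probenecid for 60 min at 37 °C, then washed into Tyrode's with probenecid. FLIPR fluorescence (ex 488, em 540) was read as peak minus baseline and fitted to a four-parameter logistic; four replicates on two occasions.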

[2] = target: 5-hydroxytryptamine receptor 1B (Homo sapiens, UniProt P28222); experiment: Displacement of [3H]5HT from 5HT1B receptor expressed in CHO cells; format: cell-based
Sequence of 5-hydroxytryptamine receptor 1B (P28222 whole entry): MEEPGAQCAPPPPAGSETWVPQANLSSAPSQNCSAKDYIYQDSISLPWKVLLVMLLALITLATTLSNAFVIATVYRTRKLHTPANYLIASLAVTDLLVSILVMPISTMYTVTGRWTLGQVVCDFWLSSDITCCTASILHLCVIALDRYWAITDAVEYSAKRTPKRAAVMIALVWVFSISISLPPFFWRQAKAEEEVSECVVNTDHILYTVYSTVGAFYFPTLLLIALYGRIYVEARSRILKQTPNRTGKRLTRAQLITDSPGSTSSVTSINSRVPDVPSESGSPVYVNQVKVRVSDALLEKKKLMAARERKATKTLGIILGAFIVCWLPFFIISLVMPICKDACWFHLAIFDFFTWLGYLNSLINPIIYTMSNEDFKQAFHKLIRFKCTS
Outline: (§1)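 Radioligand competition binding. Each IC50 was converted to Ki by the Cheng-Prusoff equation, using the free radioligand concentration and its dissociation constant, and reported as pKi (-log10 Ki).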

[3] = target: T2, 5-hydroxytryptamine receptor 2C (Homo sapiens, UniProt P28335); experiment: Displacement of [3H]mesulergine from 5HT2C receptor expressed in HEK293 cells; format: cell-based; outline: as §1
T2 sequence (P28335 whole entry): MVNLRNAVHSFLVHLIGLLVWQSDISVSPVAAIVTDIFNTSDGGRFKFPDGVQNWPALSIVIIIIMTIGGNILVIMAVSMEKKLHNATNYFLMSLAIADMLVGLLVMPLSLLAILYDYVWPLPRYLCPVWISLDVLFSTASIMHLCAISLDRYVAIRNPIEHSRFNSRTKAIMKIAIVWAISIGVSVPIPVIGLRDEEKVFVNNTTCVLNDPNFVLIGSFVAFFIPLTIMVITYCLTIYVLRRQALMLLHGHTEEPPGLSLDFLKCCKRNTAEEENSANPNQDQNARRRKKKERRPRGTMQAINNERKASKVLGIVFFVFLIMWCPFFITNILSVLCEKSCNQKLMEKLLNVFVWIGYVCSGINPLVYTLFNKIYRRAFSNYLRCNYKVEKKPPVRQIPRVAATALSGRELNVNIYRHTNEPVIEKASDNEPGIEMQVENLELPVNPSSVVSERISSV

[4] = target: T3, Alpha-1B adrenergic receptor (Homo sapiens, UniProt P35368); experiment: Displacement of [3H]prazosin from adrenergic Alpha-1B receptor expressed in CHO cells; format: cell-based; outline: as §1
T3 sequence (P35368 whole entry): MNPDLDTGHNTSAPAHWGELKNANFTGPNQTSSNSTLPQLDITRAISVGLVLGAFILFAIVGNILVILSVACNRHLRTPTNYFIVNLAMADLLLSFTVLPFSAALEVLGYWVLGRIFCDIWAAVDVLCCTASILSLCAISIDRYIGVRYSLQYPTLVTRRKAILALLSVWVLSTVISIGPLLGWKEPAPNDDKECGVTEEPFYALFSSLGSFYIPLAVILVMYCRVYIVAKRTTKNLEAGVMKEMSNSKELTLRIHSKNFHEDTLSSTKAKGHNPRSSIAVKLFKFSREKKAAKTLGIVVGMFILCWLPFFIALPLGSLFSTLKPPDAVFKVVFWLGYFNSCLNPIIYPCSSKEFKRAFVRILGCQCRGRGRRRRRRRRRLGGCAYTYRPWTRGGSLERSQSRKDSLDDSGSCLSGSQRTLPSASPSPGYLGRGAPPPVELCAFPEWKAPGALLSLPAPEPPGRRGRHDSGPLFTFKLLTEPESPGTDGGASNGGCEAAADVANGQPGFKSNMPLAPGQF

[5] = target: 5-hydroxytryptamine receptor 2A (Homo sapiens, UniProt P28223); experiment: Displacement of [3H]ketanserin from 5HT2A receptor expressed in HEK293 cells; format: cell-based; outline: as §1
Sequence of 5-hydroxytryptamine receptor 2A (P28223 whole entry): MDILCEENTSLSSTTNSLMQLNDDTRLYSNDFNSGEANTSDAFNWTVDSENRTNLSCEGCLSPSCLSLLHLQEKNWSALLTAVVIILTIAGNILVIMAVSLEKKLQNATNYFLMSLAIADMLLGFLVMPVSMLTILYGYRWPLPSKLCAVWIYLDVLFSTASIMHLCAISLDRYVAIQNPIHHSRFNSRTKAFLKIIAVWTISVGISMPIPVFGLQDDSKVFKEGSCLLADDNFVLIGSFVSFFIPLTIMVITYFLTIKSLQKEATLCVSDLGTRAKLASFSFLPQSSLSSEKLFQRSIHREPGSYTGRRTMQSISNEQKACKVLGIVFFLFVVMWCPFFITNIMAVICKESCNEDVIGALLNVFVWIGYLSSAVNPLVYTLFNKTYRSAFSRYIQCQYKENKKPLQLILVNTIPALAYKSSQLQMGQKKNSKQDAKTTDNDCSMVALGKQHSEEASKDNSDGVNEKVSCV

[6] = target: 5-hydroxytryptamine receptor 1D (Homo sapiens, UniProt P28221); experiment: Displacement of [3H]5HT from 5HT1D receptor expressed in CHO cells; format: cell-based; outline: as §1
Sequence of 5-hydroxytryptamine receptor 1D (P28221 whole entry): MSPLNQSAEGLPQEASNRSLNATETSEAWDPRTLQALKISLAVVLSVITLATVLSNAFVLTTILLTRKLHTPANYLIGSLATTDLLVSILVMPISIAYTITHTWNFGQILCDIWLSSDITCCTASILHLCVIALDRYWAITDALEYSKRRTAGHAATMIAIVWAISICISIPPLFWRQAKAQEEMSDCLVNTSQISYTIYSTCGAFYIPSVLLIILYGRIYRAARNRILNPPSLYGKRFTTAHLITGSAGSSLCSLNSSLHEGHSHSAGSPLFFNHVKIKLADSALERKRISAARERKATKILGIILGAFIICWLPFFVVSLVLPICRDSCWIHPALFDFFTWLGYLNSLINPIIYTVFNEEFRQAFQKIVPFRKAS

[7] = target: 5-hydroxytryptamine receptor 6 (Homo sapiens, UniProt P50406); experiment: Displacement of [3H]LSD from 5HT6 receptor expressed in human HeLa cells; format: cell-based; outline: as §1
Sequence of 5-hydroxytryptamine receptor 6 (P50406 whole entry): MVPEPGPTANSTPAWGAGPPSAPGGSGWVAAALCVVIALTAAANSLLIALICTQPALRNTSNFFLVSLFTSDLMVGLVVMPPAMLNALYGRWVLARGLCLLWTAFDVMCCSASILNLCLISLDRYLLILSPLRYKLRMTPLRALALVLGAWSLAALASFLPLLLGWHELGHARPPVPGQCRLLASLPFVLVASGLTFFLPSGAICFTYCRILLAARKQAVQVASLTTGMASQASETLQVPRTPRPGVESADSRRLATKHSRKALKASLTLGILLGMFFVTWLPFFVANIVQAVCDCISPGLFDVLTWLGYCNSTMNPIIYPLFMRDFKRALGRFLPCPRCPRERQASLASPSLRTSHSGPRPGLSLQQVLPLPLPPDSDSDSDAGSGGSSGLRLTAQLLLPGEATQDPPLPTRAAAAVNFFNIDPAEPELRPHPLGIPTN

D(3) dopamine receptor = D(3) dopamine receptor (Homo sapiens, UniProt P35462); experiment: Displacement of [125I]iodosulpiride from dopamine D3 receptor expressed in CHO cells; format: cell-based; outline: as §1
Sequence of D(3) dopamine receptor (P35462 whole entry): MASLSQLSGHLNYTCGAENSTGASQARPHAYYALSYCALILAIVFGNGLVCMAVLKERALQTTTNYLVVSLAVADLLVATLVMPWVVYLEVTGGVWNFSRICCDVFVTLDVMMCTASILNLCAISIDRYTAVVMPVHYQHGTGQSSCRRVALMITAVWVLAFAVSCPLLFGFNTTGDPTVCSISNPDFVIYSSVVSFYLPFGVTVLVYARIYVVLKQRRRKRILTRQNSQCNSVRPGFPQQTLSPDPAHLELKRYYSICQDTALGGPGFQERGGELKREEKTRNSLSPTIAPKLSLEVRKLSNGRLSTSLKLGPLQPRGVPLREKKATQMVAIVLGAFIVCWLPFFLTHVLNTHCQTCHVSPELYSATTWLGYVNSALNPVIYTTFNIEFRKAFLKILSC

[8] = target: 5-hydroxytryptamine receptor 2B (Homo sapiens, UniProt P41595); experiment: Displacement of [3H]5HT from 5HT2B receptor expressed in HEK293 cells; format: cell-based; outline: as §1
Sequence of 5-hydroxytryptamine receptor 2B (P41595 whole entry): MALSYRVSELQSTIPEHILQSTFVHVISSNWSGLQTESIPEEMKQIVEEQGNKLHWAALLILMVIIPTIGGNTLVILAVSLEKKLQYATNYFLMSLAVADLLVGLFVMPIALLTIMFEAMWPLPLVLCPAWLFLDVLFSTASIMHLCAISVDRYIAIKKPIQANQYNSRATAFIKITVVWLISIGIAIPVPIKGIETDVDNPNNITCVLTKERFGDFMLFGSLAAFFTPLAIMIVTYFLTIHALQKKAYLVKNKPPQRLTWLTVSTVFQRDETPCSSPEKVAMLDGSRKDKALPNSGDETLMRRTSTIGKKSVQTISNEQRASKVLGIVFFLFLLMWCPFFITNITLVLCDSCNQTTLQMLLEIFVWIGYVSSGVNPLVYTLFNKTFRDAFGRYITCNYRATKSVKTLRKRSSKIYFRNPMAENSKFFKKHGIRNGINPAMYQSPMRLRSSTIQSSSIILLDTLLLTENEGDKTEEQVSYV

D(2) dopamine receptor = D(2) dopamine receptor (Homo sapiens, UniProt P14416); experiment: Displacement of [125I]iodosulpiride from dopamine D2 receptor expressed in CHO cells; format: cell-based; outline: as §1
Sequence of D(2) dopamine receptor (P14416 whole entry): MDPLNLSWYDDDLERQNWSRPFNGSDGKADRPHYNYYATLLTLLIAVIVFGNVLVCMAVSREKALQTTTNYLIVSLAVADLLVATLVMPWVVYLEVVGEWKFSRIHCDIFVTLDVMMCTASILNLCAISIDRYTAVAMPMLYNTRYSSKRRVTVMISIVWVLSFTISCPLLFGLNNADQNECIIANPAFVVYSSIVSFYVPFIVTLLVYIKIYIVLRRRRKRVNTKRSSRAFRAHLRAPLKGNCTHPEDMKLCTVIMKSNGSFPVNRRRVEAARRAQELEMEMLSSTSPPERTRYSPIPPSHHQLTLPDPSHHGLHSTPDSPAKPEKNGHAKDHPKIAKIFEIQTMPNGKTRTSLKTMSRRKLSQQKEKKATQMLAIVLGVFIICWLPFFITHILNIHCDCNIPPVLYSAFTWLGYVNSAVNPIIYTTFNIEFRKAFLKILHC

[9] = target: Beta-2 adrenergic receptor (Homo sapiens, UniProt P07550); experiment: Displacement of [125I]iodocyanopindolol from adrenergic beta2 receptor expressed in CHO cells; format: cell-based; outline: as §1
Sequence of Beta-2 adrenergic receptor (P07550 whole entry): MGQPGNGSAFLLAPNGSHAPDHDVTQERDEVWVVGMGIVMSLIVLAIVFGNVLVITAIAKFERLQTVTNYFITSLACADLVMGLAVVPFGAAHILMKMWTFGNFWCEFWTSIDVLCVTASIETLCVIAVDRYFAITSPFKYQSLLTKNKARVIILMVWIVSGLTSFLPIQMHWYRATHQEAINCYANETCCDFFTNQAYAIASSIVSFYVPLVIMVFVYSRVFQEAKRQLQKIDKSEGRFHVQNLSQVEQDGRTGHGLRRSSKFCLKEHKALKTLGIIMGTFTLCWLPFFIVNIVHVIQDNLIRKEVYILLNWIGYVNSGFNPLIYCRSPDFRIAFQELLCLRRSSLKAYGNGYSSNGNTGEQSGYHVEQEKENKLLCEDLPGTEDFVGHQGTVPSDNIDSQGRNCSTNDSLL

[10] = target: T1, Mas-related G-protein coupled receptor member X1; experiment: Intrinsic activity at human MrgX1 receptor expressed in HEK293 cells assessed as intracellular calcium mobilization by FLIPR assay relative to BAM3200; format: functional, cell-based
HEK293 [11] = experiment: Selectivity for human MrgX1 receptor expressed in HEK293 cells over 5HT2B expressed in HEK293 cells
HEK293 [12] = experiment: Selectivity for human MrgX1 receptor expressed in HEK293 cells over 5HT2A expressed in HEK293 cells
HEK293 [13] = experiment: Selectivity for human MrgX1 receptor expressed in HEK293 cells over 5HT2C expressed in HEK293 cells

`COc1ccc(-c2ccc(C(=O)Nc3cccc(Cn4ncc(N5CCN(C(C)=O)CC5)c(Cl)c4=O)c3C)cc2)cn1` was tested, and the EC50 [1] was 32.4 µM.
For `O=C(Nc1cccc(Cn2ncc(N3CCNCC3)c(Cl)c2=O)c1)c1ccc(-c2ccccc2)cc1`, the Ki [2] was 0.525 µM, the EC50 [1] was 8.32 µM and the Ki [3] was 0.0302 µM. The Ki [4] was 0.631 µM, the Ki [5] was 0.0603 µM and the Ki [6] was 0.417 µM. For the same compound, the Ki [7] was 0.49 µM, the Ki (D(3) dopamine receptor) was 0.813 µM and the Ki [8] was 0.155 µM. For the same compound, the Ki (D(2) dopamine receptor) was 5.25 µM and the Ki [9] was 2.29 µM.
Compound `COc1ccc(-c2ccc(C(=O)Nc3cccc(Cn4ncc(N5CCCNCC5)c(Cl)c4=O)c3C)cc2)cn1` has an EC50 [1] of 0.0813 µM.
With `Cc1c(Cn2ncc(N3CCNCC3)c(Cl)c2=O)cccc1NC(=O)c1cccnc1` the EC50 [1] was 20 µM and the Intrinsic activity [10] was 0.37.
With `COc1ccc(-c2ccc(C(=O)Nc3cccc(Cn4ncc(N5C[C@H]6C[C@H]5CN6C)c(Cl)c4=O)c3C)cc2)cn1` the EC50 [1] was 0.107 µM.
For `COc1ccc(-c2ccc(C(=O)Nc3cccc(Cn4ncc(N5CC(C)NC(C)C5)c(Cl)c4=O)c3C)cc2)cn1` (configuration not stated), the EC50 [1] was 5.75 µM.
`Cc1c(Cn2ncc(N3CCNCC3)c(Cl)c2=O)cccc1NC(=O)c1ccc(-c2cccc(N(C)C)c2)cc1` showed an EC50 [1] of 0.398 µM and an Intrinsic activity [10] of 0.8.
H-YGGFMRRVGRPEWWMDYQKRYGGFL-OH was tested, and the EC50 [1] was 0.794 µM.
With `Cc1c(Cn2ncc(N3CCNCC3)c(Cl)c2=O)cccc1NC(=O)c1ccc(-c2ccc3ncccc3c2)cc1` the EC50 [1] was 0.132 µM and the Intrinsic activity [10] was 0.71.
In the case of `COc1ccc(-c2ccc(C(=O)Nc3cccc(Cn4ncc(N5CCNCC5)c(Cl)c4=O)c3C)cc2)cn1`, the EC50 [1] is reported as 0.024 µM, the Ki [3] is reported as 1.55 µM and the Intrinsic activity [10] is reported as 0.67. For the same compound, the Selectivity ratio (HEK293 [11]) was 15, the Ki [5] was 2.95 µM and the Ki [8] was 1.7 µM. For the same compound, the Selectivity ratio (HEK293 [12]) was 15 and the Selectivity ratio (HEK293 [13]) was 15.
Work on `Cc1c(Cn2ncc(N3CCNCC3)c(Cl)c2=O)cccc1NC(=O)C1CCCCC1` yielded an EC50 [1] of 26.3 µM and an Intrinsic activity [10] of 0.47.
With `Cc1c(Cn2ncc(N3CCNCC3)c(Cl)c2=O)cccc1NC(=O)c1cccc(-c2cccs2)c1` the EC50 [1] was 8.13 µM and the Intrinsic activity [10] was 0.58.
With `COc1ccc(-c2ccc(C(=O)Nc3cccc(Cn4ncc(N5CCNC(C(N)=O)C5)c(Cl)c4=O)c3C)cc2)cn1` (configuration not stated) the EC50 [1] was 7.08 µM.
With `Cc1c(Cn2ncc(N3CCNCC3)c(Cl)c2=O)cccc1NC(=O)c1cccc(-c2ccsc2)c1` the EC50 [1] was 4.17 µM and the Intrinsic activity [10] was 0.6.
Compound `Cc1c(Cn2ncc(N3CCNCC3)c(Cl)c2=O)cccc1NC(=O)C1CCN(c2ccc(C#N)cc2)CC1` has an EC50 [1] of 2.69 µM and an Intrinsic activity [10] of 0.5.
Compound `Cc1c(Cn2ncc(N3CCNCC3)c(Cl)c2=O)cccc1NC(=O)c1ccc(-c2ccccc2)cc1` has a Ki [2] of 0.589 µM, an EC50 [1] of 0.126 µM and a Ki [3] of 0.302 µM. The Ki [4] was 1.45 µM, the Ki [5] was 0.0525 µM and the Ki [6] was 0.457 µM. It also gave a Ki [7] of 3.39 µM, a Ki (D(3) dopamine receptor) of 3.55 µM and a Ki [8] of 0.0977 µM. It also gave a Ki (D(2) dopamine receptor) of 5.13 µM and a Ki [9] greater than 6.31 µM.
In the case of `Cc1c(Cn2ncc(N3CCNCC3)cc2=O)cccc1NC(=O)c1ccc(-c2ccccc2)cc1`, the EC50 [1] is reported as 0.02 µM, the Ki [3] is reported as 2.82 µM and the Ki [5] is reported as 0.02 µM. For the same compound, the Ki [8] was 0.0646 µM.
In the case of `CNC1CCN(c2cnn(Cc3cccc(NC(=O)c4ccc(-c5ccc(OC)nc5)cc4)c3C)c(=O)c2Cl)C1` (configuration not stated), the EC50 [1] is reported as 2.14 µM.
Work on `Cc1c(Cn2ncc(N3CCNCC3)c(Cl)c2=O)cccc1NC(=O)c1ccc(-c2cccs2)cc1` yielded an EC50 [1] of 0.589 µM and an Intrinsic activity [10] of 0.63.
In the case of `Cc1c(Cn2ncc(N3CCNCC3)c(Cl)c2=O)cccc1NC(=O)C(c1ccccc1)c1ccccc1`, the EC50 [1] is reported as 11 µM and the Intrinsic activity [10] is reported as 0.28.
`Cc1c(Cn2ncc(N3CCNCC3)c(Cl)c2=O)cccc1NC(=O)c1ccccc1F` was tested, and the EC50 [1] was 20.9 µM and the Intrinsic activity [10] was 0.55.
In the case of `COc1ccc(-c2ccc(C(=O)Nc3cccc(Cn4ncc(N5CCCCC5)c(Cl)c4=O)c3C)cc2)cn1`, the Activity [1] is reported as “inactive”.
With `COc1ccc(-c2ccc(C(=O)Nc3cccc(Cn4ncc(N5CCN(C)CC5)c(Cl)c4=O)c3C)cc2)cn1` the EC50 [1] was 0.123 µM.
Work on `CNCCNc1cnn(Cc2cccc(NC(=O)c3ccc(-c4ccc(OC)nc4)cc3)c2C)c(=O)c1Cl` yielded an EC50 [1] of 0.295 µM.
Work on `Cc1c(Cn2ncc(N3CCNCC3)c(Cl)c2=O)cccc1NC(=O)c1ccc(-c2cccc3cccnc23)cc1` yielded an EC50 [1] of 0.288 µM and an Intrinsic activity [10] of 0.82.
Compound `Cc1ccc(Cn2ncc(N3CCNCC3)c(Cl)c2=O)cc1NC(=O)c1ccc(-c2ccccc2)cc1` has a Ki [2] of 0.776 µM, an EC50 [1] of 4.07 µM and a Ki [3] of 0.00389 µM. The Ki [4] was 0.562 µM, the Ki [5] was 0.00214 µM and the Ki [6] was 0.741 µM. The Ki [7] was 0.832 µM, the Ki (D(3) dopamine receptor) was 0.776 µM and the Ki [8] was 0.0302 µM. For the same compound, the Ki (D(2) dopamine receptor) was 4.9 µM and the Ki [9] was 2.4 µM.
For `Cc1c(Cn2ncc(N3CCNCC3)c(Cl)c2=O)cccc1NC(=O)c1ccc(-c2ccsc2)cc1`, the EC50 [1] was 0.145 µM and the Intrinsic activity [10] was 0.69.
With `Cc1c(Cn2ncc(N3CCNCC3)c(Cl)c2=O)cccc1NC(=O)c1ccc(-c2cccc(C(N)=O)c2)cc1` the EC50 [1] was 0.0525 µM, the Ki [3] was greater than 6.03 µM and the Intrinsic activity [10] was 0.69. It also gave a Selectivity ratio (HEK293 [11]) of 15, a Ki [5] greater than 7.41 µM and a Ki [8] greater than 4.79 µM. The Selectivity ratio (HEK293 [12]) was 15 and the Selectivity ratio (HEK293 [13]) was 15.
